Reference: ChEMBL document CHEMBL1124071, “New human renin inhibitors containing an unnatural amino acid, norstatine” (J Med Chem, 1988)

Assays:
Renin [1] = biological target: T1, Renin (Homo sapiens, UniProt P00797); assay: Inhibitory concentration against human renin
T1 sequence (P00797 whole entry): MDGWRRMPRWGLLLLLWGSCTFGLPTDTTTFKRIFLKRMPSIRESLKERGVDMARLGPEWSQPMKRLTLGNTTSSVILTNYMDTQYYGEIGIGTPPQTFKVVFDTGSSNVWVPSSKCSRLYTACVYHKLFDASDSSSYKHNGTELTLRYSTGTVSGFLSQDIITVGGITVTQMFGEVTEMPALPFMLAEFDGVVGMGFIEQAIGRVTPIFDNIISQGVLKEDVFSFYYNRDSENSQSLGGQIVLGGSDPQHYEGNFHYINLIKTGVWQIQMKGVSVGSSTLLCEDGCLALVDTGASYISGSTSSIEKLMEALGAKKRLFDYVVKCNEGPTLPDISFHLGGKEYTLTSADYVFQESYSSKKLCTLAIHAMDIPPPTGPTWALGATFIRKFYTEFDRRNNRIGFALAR

Renin [2] = biological target: T1, Renin; assay: Inhibitory concentration was measured against plasma renin from human; assay type: cell-free
Outline: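 Human plasma containing EDTA-2Na (14 mM) and neomycin sulfate (0.3%) was mixed with 0.5 M phosphate buffer pH 7.0, Phe-Ala-Pro and inhibitor in DMSO. Incubation ran 60 min at 37 °C, then angiotensin I generated was quantified by radioimmunoassay. IC50 refers to inhibition of plasma renin activity.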

Renin [3] = biological target: T2, Renin (Rattus norvegicus, UniProt P08424); assay: Inhibitory concentration was measured against plasma renin from rat
T2 sequence (P08424 whole entry): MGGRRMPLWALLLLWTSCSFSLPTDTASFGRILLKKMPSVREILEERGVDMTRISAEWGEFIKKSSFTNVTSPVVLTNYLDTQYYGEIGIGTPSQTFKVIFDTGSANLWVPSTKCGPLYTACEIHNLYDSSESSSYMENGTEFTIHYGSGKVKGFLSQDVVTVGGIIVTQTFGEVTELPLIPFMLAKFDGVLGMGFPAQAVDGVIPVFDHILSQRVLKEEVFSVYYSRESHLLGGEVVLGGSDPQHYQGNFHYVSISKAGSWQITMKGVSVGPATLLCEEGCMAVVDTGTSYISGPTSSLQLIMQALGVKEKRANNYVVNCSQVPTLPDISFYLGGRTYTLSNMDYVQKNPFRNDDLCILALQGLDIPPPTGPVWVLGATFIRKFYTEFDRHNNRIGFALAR

Renin (Canis familiaris) = assay: Inhibitory concentration was measured against plasma renin from dog

SMILES	IC50 (Renin [1]) [nM]	IC50 (Renin [2]) [nM]	IC50 (Renin [3]) [nM]	IC50 (Renin (Canis familiaris)) [nM]
COC(=O)[C@H](O)C(CC(C)C)NC(=O)C(Cc1cnc[nH]1)NC(=O)C(CC(=O)NCCc1ccccc1)Cc1cccc2ccccc12 (single isomer, unassigned; (+))	31	77		
COC(=O)C(O)C(CC(C)C)NC(=O)C(Cc1c[nH]cn1)NC(=O)C(CC(=O)NCCc1ccccc1)Cc1cccc2ccccc12 (stereo in doubt)	78	90	> 100000	2100
COC(=O)C(O)C(CC(C)C)NC(=O)C(Cc1c[nH]cn1)NC(=O)C(CC(=O)NCCc1ccccc1)Cc1cccc2ccccc12 (stereo in doubt; 12)	> 100000			
COC(=O)[C@@H](O)C(CC(C)C)NC(=O)C(Cc1c[nH]cn1)NC(=O)C(CC(=O)NCCc1ccccc1)Cc1cccc2ccccc12 (single isomer, unassigned; (+))	1300			
CC(C)CC(NC(=O)C(Cc1c[nH]cn1)NC(=O)C(CC(=O)N1CCOCC1)Cc1cccc2ccccc12)C(O)C(=O)NC(C)C (stereo not given)	130	130	4400	1100
COC(=O)C(O)C(CC(C)C)NC(=O)C(Cc1c[nH]cn1)NC(=O)C(CC(=O)N(C)C)Cc1cccc2ccccc12 (stereo not given)	78	25	> 100000	640
CC(C)CC(NC(=O)C(Cc1cnc[nH]1)NC(=O)C(CC(=O)N1CCOCC1)Cc1cccc2ccccc12)C(O)CC(=O)OC(C)C (stereo not given)	180	66	> 100000	350
